Screening results: PubChem BioAssay, several laboratories
CR mimetic SO – caloric restriction mimetics inhibiting age-related superoxide in yeast | S. cerevisiae aged cells, superoxide DHE fluorescence; active compounds read low | superoxide response (% of plate mean), % at 10 µM | 0.18% of 330,000 active | AID 2690;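 active means superoxide response under a set limit, about three screen SD below normal, cut at about 65% in these data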;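 further: yeast aged for seven days with compound at 30 °C before DHE staining; 100% = average MFI of all compound-treated wells on the plate with controls excluded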
PglD inh – inhibitors of Campylobacter jejuni PglD acetyltransferase; 0.098% of 360,000 active; purified PglD enzyme, DTNB colorimetric CoA detection; inhibition, % at 12.5 µM; in the data active means inhibition above about 16%, passing the limit was not always enough
SUMO Mot1 rescue – blocks SUMOylation pathway, rescuing yeast Mot1-301 growth. S. cerevisiae Mot1-301 growth rescue, ATP luminescence, 38.5C; percent above DMSO median, 100 means doubled. growth rescue, % at 18.8 µM. 1% of 320,000 active. AID 2716;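 active means every valid replicate shows activation above 250% relative to neutral control wells; inactive means the rest, any valid replicate at or below 250%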;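 further: OY570 slx delta 5 strain wells were the positive control but not used for scaling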
Cneo AK release – causes C. neoformans cell lysis | AID 651654 | lysis activity, % at 15 µM | 0.2% of 360,000 active | adenylate kinase release luminescence, 4 h; normalised: neutral wells 0, clomiphene wells 100;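 active means mean lysis activity across replicates of at least 80%, whatever share of replicates individually reach that level; inactive means mean lysis activity below 80%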
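Assay system: log-phase C. neoformans yeast / Quantity: yeast cell density of 5 × 10^6 cells/mL / Medium: fresh YPD growth medium / Compound: single dose / Timing: static 4 h at 37 °C with compound, 1 h detection / Measured by: adenylate kinase release luminescence / Read-out: lysis from increased AK signal / Benchmarks: Clomiphene as positive lysis control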
rRNA inh HTS – inhibitors of bacterial rRNA selective over humanized ribosomes; E. coli WT GFP vs humanized-ribosome RFP mutants, fluorescence, 24 h; active compounds read low; DMSO median 0, no signal -100; GFP signal change (wild-type ribosome), % (no concentration beside the values); 1.6% of 350,000 active; AID 720706;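 active means significant combined selectivity score with lowered wild-type GFP, culture density cut under 30%, mutant RFP and density less affected; inactive means any of these conditions unmet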
Yeast Mot1 SUMO – inhibits SUMO pathway, affecting Mot1-301 yeast growth. AID 493004. shares compounds with SUMO Mot1 rescue. S. cerevisiae Mot1-301 galactose growth, ATP luminescence, 24 h; -100 = growth of slx-deleted rescue strain. 2,300 tested, under 10 active. growth activity, percent, % at 42 µM;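 active means Signal drops as the depositor expects, and the fitted half-maximal dose is no more than ten times the top valid tested dose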;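 further: more negative values mean stronger growth rescue toward the control strain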
Numbers without * were called inactive; nt = no result given; + = active, no number; [ ] = dose if it differs, or a comment. In the library only some 2.2% were active in any assay of this set; here they are far more common.

SMILES | CR mimetic SO | PglD inh | SUMO Mot1 rescue | Cneo AK release | rRNA inh HTS | Yeast Mot1 SUMO
Cc1nc(N)c(Cc2ccccc2F)c(N)n1 | 94 | nt | 433* | nt | -5 | 1
CN1CCN(C(=O)C[C@@H]2C=C[C@@H](NC(=O)Cc3ccccn3)[C@H](CO)O2)CC1 | nt | 0 | nt | 0 | 3 | nt
O=C(C1CCCC1)N1CCCCN2[C@H](CO)[C@H](c3ccc(C4=CCCC4)cc3)[C@@H]2C1 | nt | -2 | nt | -4 | -54 | nt
COc1ccc(NC(=O)C2CCCN2S(=O)(=O)c2cccc3cccnc23)cc1OC (stereo not given) | 108 | 13 | 414* | 1 | 10 | 0
O=c1c2ccccc2ncn1-c1ccc(Cl)cc1Cl | 104 | 0 | 747* | -2 | -6 | 1
C[C@@H]1CCCCO[C@H](CN(C)Cc2ccc(C(=O)O)cc2)[C@@H](C)CN([C@@H](C)CO)C(=O)c2cc(NC(=O)NC3CCCCC3)ccc2O1 | nt | 1 | nt | 1 | 0 | nt
Cc1ccc(-n2nnnc2SCC#N)cc1 | 103 | -3 | 716* | -7 | 0 | 0
CCN(CC)c1ccc(C=C2C(=O)OC(c3ccccc3)OC2=O)cc1 (stereo not given) | 100 | nt | + | nt | 16 | 0
CCOC(=O)C1=C(C)NC(=O)CC1c1cc2c(cc1[N+](=O)[O-])OCO2 (stereo not given) | 104 | 1 | 937* | 0 | 3 | -1
CC(C)C(=O)N(Cc1ccccc1)c1ccccn1 | 92 | -2 | -6 | -3 | nt | nt
C[C@@H]1CN([C@H](C)CO)C(=O)Cc2cc(NC(=O)CCC(F)(F)F)ccc2O[C@@H]1CN(C)Cc1ccc(C(F)(F)F)cc1 | nt | -2 | nt | -2 | 5 | nt
CCOc1ccc(Cl)cc1S(=O)(=O)N1CCC(C(=O)NCc2cccnc2)CC1 | 94 | 2 | 366* | -1 | -5 | 0
CCOc1ccccc1Nc1nnc(SCc2nnc(-c3cc(OC)c(OC)c(OC)c3)o2)s1 | 98 | -7 | 608* | 0 | nt | 0
CO[C@@H]1CN(C)C(=O)c2ccc(NC(=O)C3CC3)cc2OC[C@H](C)N(Cc2ccncc2)C[C@@H]1C | nt | 3 | nt | -2 | -4 | nt
CN(CC(=O)NCc1cccs1)S(=O)(=O)c1cccc2nsnc12 | 106 | 1 | 436* | -2 | nt | 0
O=C(O)CCC(=O)N1N=C(c2c(-c3ccccc3)c3cc(Cl)ccc3[nH]c2=O)CC1c1ccco1 (stereo not given) | 102 | nt | 377* | nt | nt | 0
CCOC(=O)C1(CCOc2ccccc2)CCN(Cc2cccc(OC)c2O)CC1 | 104 | 3 | 517* | 1 | -25 | 0
CCCN(CC1CC1)C(=O)COc1ccccc1C(=O)NCc1ccccc1 | 90 | 6 | 802* | nt | -37 | 1
COC(=O)N/N=C(\CCC(=O)O)c1cccs1 | 103 | 4 | 11 | -4 | 11 | nt
Cc1ccc(NC(=O)COC(=O)Cn2c(C)csc2=O)c([N+](=O)[O-])c1 | 95 | 2 | -22 | 0 | 8 | nt
O=C(CSc1nnnn1C1CC2CCC1C2)Nc1ccnc2ccccc12 (stereo not given) | 95 | -1 | 775* | -2 | nt | 0
COc1ccc(/C=C2/SC(=O)N(NS(=O)(=O)c3ccccc3)C2=S)cc1OC | 123 | 2 | 375* | -1 | -20 | -2
CCn1c(SCC(=O)N2CCCc3ccccc32)nc2c(c1=O)SC(C)C2 (stereo not given) | 95 | 5 | -2 | 1 | -14 | nt
Cc1ccc([C@@H]2CC=C(C(=O)O)[C@H](c3ccc(F)cc3)N2S(=O)(=O)c2ccccc2C)cc1 | 89 | 3 | 190 | 4 | -18 | nt
COc1ccc(NC(=O)COc2ccc(C)c(C)c2)cc1S(=O)(=O)N1CCCCC1 | 102 | -4 | -9 | -2 | -8 | nt
CCC1(c2ccccc2)NC(=O)N(CC(=O)N(C)CC(=O)Nc2ccc(F)c(F)c2F)C1=O (stereo not given) | 116 | nt | 609* | nt | 9 | 1
Cc1sc2ncn(C(C)C(=O)OC3CCCCC3)c(=O)c2c1C (stereo not given) | 100 | 2 | 379* | -2 | nt | 0
N#C/C(=N\Nc1cccc(F)c1)C(=N)N1CCCCCC1 | 80 | nt | 605* | nt | 17 | 0
Cc1nnsc1C(=O)N1CCC(CO)(Cc2ccccc2Cl)CC1 | 90 | -3 | + | 9 | -1 | 1
CO[C@H]1CN(C)C(=O)c2ccc(NC(=O)C3CCOCC3)cc2OC[C@@H](C)N(C(=O)c2ccccc2)C[C@@H]1C | nt | nt | nt | nt | 1 | nt
